Source: ChEMBL document CHEMBL4002547, “Aminopurine and aminoquinazoline scaffolds for development of potential dengue virus inhibitors” (Eur J Med Chem, 2017)

Columns and labels:
dengue virus type 2 [1] = assay: Antiviral activity against Dengue virus serotype 2 infected in African green monkey Vero B cells assessed as inhibition of viral RNA replication after 4 days by RT-qPCR method; assay type: functional; settings: 96 h, read-out: ED50 (the source's name)
[2] = Cytotoxicity against African green monkey Vero B cells assessed as decrease in cell viability by MTS/PMS assay; assay type: cell-based; settings: chlorocebus sabaeus
In short: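 Vero B cells (African green monkey kidney, ECACC) were incubated for 7 days with serial compound dilutions without virus. Toxicity was quantified by the MTS/PMS method, and CC50 is the compound concentration giving 50% cytotoxicity.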

[3] = Cytotoxicity against African green monkey Vero B cells assessed as decrease in cell viability by microscopic method; assay type: cell-based; settings: chlorocebus sabaeus
In short: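 Uninfected Vero B cells were exposed for 7 days to serial compound dilutions. Wells were inspected microscopically for changes in host cell morphology, and CC50 was calculated from the microscopic scoring data.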

[4] = Selectivity index, ratio of CC50 for African green monkey Vero B cells to EC50 for Dengue virus serotype 2 infected in African green monkey Vero B cells; assay type: toxicity; settings: read-out: Ratio CC50/EC50
In short: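 In a CPE-reduction assay, DENV-2 in Vero B cells was run over 7 days with serial compound dilutions, with and without virus. EC50 (inhibition of virus-induced CPE) and CC50 come from microscopic scoring, with MTS/PMS also used for toxicity. The index is CC50/EC50.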

[5] = Inhibition of Dengue virus serotype 2 N-terminal His6-tagged NS5 RdRp activity expressed in baculovirus expression system using poly(C)/5'-biotinylated oligo (G)20 as template/primer assessed as inhibition of [3H]GTP incorporation after 20 mins by scintillation proximity assay; parameters: species or system dengue virus type 2
dengue virus type 2 [6] = assay: Antiviral activity against Dengue virus serotype 2 by human cell-based assay; assay type: functional

Structure (SMILES): COc1ccc(Cn2cnc3c(Nc4ccc(C)cc4-c4cc(C)n[nH]4)nc(Cl)nc32)cc1
- EC50 (dengue virus type 2 [1]): 1.9 µM
- CC50 [2]: > 109 µM
- CC50 [3]: 10 µM
- selectivity ratio [4]: 58

Structure (SMILES): Cc1ccc(Nc2nc(Nc3ccc(F)cc3)nc3ccccc23)c(-c2cc(C)n[nH]2)c1
- EC50 (dengue virus type 2 [1]): 6.7 µM
- CC50 [2]: 8.7 µM
- selectivity ratio [4]: 1

Structure (SMILES): COc1ccc(Cn2cnc3c(Nc4ccc(C)cc4Br)nc(Cl)nc32)cc1
- EC50 (dengue virus type 2 [1]): 7.2 µM
- CC50 [2]: > 109 µM
- CC50 [3]: 63 µM
- selectivity ratio [4]: 15

Structure (SMILES): Cc1ccc(Nc2nc(Cl)nc3ccccc23)c(-c2cc(C)n[nH]2)c1
- EC50 (dengue virus type 2 [1]): 9.2 µM
- CC50 [2]: 97 µM
- selectivity ratio [4]: 11

Structure (SMILES): Cc1ccc(Nc2nc(Cl)nc3ccccc23)c(Br)c1
- EC50 (dengue virus type 2 [1]): 10.9 µM
- CC50 [2]: > 144 µM
- CC50 [3]: 32 µM
- selectivity ratio [4]: 13

Structure (SMILES): Cc1ccc(Nc2nc(Cl)nc3[nH]cnc23)c(-c2cc(C)n[nH]2)c1
- EC50 (dengue virus type 2 [1]): 28.9 µM
- CC50 [2]: > 147 µM
- selectivity ratio [4]: 5

Structure (SMILES): O=C(O)c1ccccc1NS(=O)(=O)c1cccc(-c2cnn(Cc3ccccc3)c2)c1
- IC50 [5]: 0.7 µM

Structure (SMILES): Clc1ccc(-c2ccc(-c3nc(NCc4cccnc4)c4ccccc4n3)s2)cc1
- EC50 (dengue virus type 2 [6]): 0.119 µM

Structure (SMILES): COc1ccc(Cn2cnc3c(Cl)nc(Cl)nc32)cc1
- EC50 (dengue virus type 2 [1]): 17.6 µM
- CC50 [2]: 32.4 µM
- selectivity ratio [4]: 2

Structure (SMILES): Cc1ccc(Nc2nc(Nc3ccc(C)cc3-c3cc(C)n[nH]3)c3ccccc3n2)cc1
- EC50 (dengue virus type 2 [1]): 2.6 µM
- CC50 [2]: 5.8 µM
- selectivity ratio [4]: 2

Structure (SMILES): COc1ccc(Cn2cnc3nc(Cl)nc(Cl)c32)cc1
- EC50 (dengue virus type 2 [1]): 9.9 µM
- CC50 [2]: 12.3 µM
- selectivity ratio [4]: 1

Structure (SMILES): Cc1ccc(Nc2nc(Cl)nc3[nH]cnc23)c(Br)c1
- EC50 (dengue virus type 2 [1]): 33.5 µM
- CC50 [2]: > 148 µM
- selectivity ratio [4]: 4
